Test results: the EternaBench riboswitch data

Test system: MS2 coat protein
Experiment: apparent Kd, MS2 coat protein; higher = weaker binding; RNA-MaP array; FMN 200 µM where present
How it was run: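 On Illumina sequencing-chip clusters, designs were transcribed by stalled E. coli RNA polymerase and titrated with SNAP-549-labelled MS2 coat protein (0.7 or 1.5 nM, doubling to 3 µM), without and then with constant ligand, in 100 mM Tris-HCl pH 7.5, 80 mM KCl, 4 mM MgCl2, BSA, DTT, yeast tRNA and Tween-20. Apparent Kd is the median of filtered per-cluster curve fits to green signal normalised to red-channel RNA signal and control-cluster median Fmax.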

[1] = designed as: OFF switch for flavin mononucleotide, no ligand
[2] = ligand present: flavin mononucleotide, designed as: OFF switch for flavin mononucleotide
[3] = designed as: ON switch for flavin mononucleotide, no ligand
[4] = ligand present: flavin mononucleotide, designed as: ON switch for flavin mononucleotide

Sequence | apparent Kd [1] | apparent Kd [2] | apparent Kd [3] | apparent Kd [4]
UAAGAGUGAGGAUAUACGUCGCUGGUCAGGAUGGACGCAUGACAUGAGGAUCACCCAUGUAGAAGGCACAAAAC | 23.8 nM | 43.7 nM | – | –
AUCAUGUAAGGAUAUCUUACAUGUAUCGAAAGAUACAGUUAAGAGAAGGUACAUGAGGAUCACCCAUGUAUAAC | 29 nM | 45.5 nM | – | –
UUGGACGUCGUAGGAUAUGUAGGAUAUUCCUACAUGAGGAUCACCCAUGUUGACACGGAAGAAGGACAGAAGGACGAUGUCCAU | – | – | 11.6 nM | 4.23 nM
UAUAUAUAGUAAGGAUAUGUAUUUAUGUUAUAAACAGAAGGUACUGACAUGAGGAUCACCCAUGUUUUAGUGUGGGCAUGUAGA | 87.9 nM | 122 nM | – | –
GCAUGACAAAGUCAUGCAUAACGAACAUGAGGAUCACCCAUGUAGGAUAUGCUACUCAAAGAGUAGCAGAAGGACAUGUGCCUU | 34.2 nM | 263 nM | – | –
AAAAAACAUGAGGAUCACCCAUGUCAAAAGACAUGAGGAUAUGUACAGACUUCGGUCUGUACAGAAGGCAUGUAAA | – | – | 321 nM | 30.8 nM
AGAGAUGACGAAGGAUAUGGAUACAUGAGGAUCACCCAUGUUUAUUUAGUGAUUUUGUAUGAAUACCAGAAGGUCGAAUAAAAG | 125 nM | 342 nM | – | –
AACCUAUUACAGAAGGCCAGCUACAUGAGGAUCACCCAUGUCGAGUCAUGGAGGAUAUGUAGUAAUUUGCACGCGGGCGAGCAC | – | – | 59.7 nM | 7.05 nM
GUCAGCUCGUGAGGAUAUACAUCACUGCUUCGGCAGUGUAUUAAGAUAACAUGAGGAUCACCCAUGUAGAAGGCACGAGCUGAU | 17 nM | 28.5 nM | – | –
GGUAUGGACAGAGGAUAUACCGAUAGGAGAUACUAUCGACUAUUCCUCACAUGAGGAUCACCCAUGUAGAAGGCUGUCCAUACG | 17 nM | 65.5 nM | – | –
UUAUGAUAGAUAGGAUAUACAUUGGAUUUAAAAGUAGAAGGAUCAAGUGGGAAAUGAACAUGAGGAUCACCCAUGUAAUAGGUU | – | – | 109 nM | 78.6 nM
CUUAGACAUGAGGAUCACCCAUGUGAGGAUAUGAUGCAGCAGUGGUCUACGCUGUGCAUCAGAAGGCACAUAUG | 120 nM | 155 nM | – | –
UGGUACUAGGGAGGAUAUGGGACGAUACAUGAGGAUCACCCAUGUUUAAGAAUGCCGAGAGGCAACUAGAAGGCCCUAGUACCU | – | – | 494 nM | 21.7 nM
GCCGGAUUUGUGAGGAUAUACCUAUGGAUACAUAGGUAGAAGGCACAUGAGGAUCACCCAUGUUCCUCUCCGGC | 49 nM | 582 nM | – | –
GCAGGCUUCGAGAAGGACAUGAGGAUCACCCAUGUGCGUGUGAAGCAGCCGUGAGGCUGCAUCAUGUAGGAUAUCGGAGUCUGG | 72.2 nM | 525 nM | – | –
GUCGUUGUCUGGUCGAGGAUAGGGCAGGAUAUACAUGAGGAUCACCCAUGUGAAGCGCGAAGGAGGUAGAAGGGCCCACGUCAU | 14.7 nM | 14.8 nM | – | –
UUUAUAUUCAGAGGAUAUUAAAGUAGUAUAACAUAAGAAGGCUGUUUGUUUUGUAAAGUAAUUCUACAUGAGGAUCACCCAUGU | – | – | 20.9 nM | 17 nM
AGUAUGCGGCAGGAUAUCCAUCCGCGAAAAGGUGGAGAAGGGCUGACAUGAGGAUCACCCAUGUGCGUUUUGUA | 56 nM | 40 nM | – | –
GUCAGCUCGUGAGGAUAUACAUAAUAUCAAGAUCACAUGAGGAUCACCCAUGUAGAAGGCACGAGCUGAUAAGCACGAAAGUGC | 12.1 nM | 102 nM | – | –
UAAGUUGUGGUAGGAUAUACUUUAAAUUUCUCUAUCCAUACAUGAGGAUCACCCAUGUUUACAUUGUAGAAGGACCUUUUUGUU | 24.2 nM | 21.1 nM | – | –
AGCGAGGCAGGAUAUACAUGAGGAUCACCCAUGUGCUUGCAUGGCGUGGAAUGUCGAGGUAGAAGGGCCAUGCC | 21.3 nM | 26.1 nM | – | –
GUCCUCUUGACAUGAGGAUCACCCAUGUAUUAUUUGUUAACUGAGGAUAUACUCUUAUUUUUUAUGUAGAAGGCAGAUUUGUUC | 40.9 nM | 52.5 nM | – | –
GAGAAGAAGUUAGGAUAUUGGAUAGGGACGGAAUAAGAAGGAGCACAUACAUGAGGAUCACCCAUGUUAGAAGAAGAGAUCCUC | 545 nM | 253 nM | – | –
AACAGUAGAGGAUAUACAUGAGGAUCACCCAUGUGAGAUUUAAGUGGCGUACCACAAAGUAGAAGGCUACUGGA | 36.2 nM | 161 nM | – | –
UUUAUAAAUUAGAAGGCGAGAUGAAUUACAAUAGACAUGAGGAUCACCCAUGUGUACCCAUGUUUUGAGGAUAUAGUCAUAUAU | – | – | 743 nM | 585 nM
GCGCGCGUUGUGAGGAUAUUGUGUGUGAAAGCGCGCGAGAAGGCACAUGAGGAUCACCCAUGUAAGGUGUGUGU | 455 nM | 392 nM | – | –
UUUCCUGGAGGAUAUACAUGAGGAUCACCCAUGUGGUUCGGAUUAAGCGGCUUACGCGGUAGAAGGUUAGACUU | 108 nM | 85.1 nM | – | –
CACUCGUGUCUAGGAUAUGAGUGACAAGCGCGAGAUUUUCUCGCCGCUAGCUCAGAAGGAGACAUGAGGAUCACCCAUGUAAGG | 59.7 nM | 12.5 nM | – | –

Sequence | apparent Kd [1] | apparent Kd [2] | apparent Kd [3] | apparent Kd [4]
GGCGGGCGAAACAUGAGGAUCACCCAUGUGUUAUACUUAAUAUAGGAUAUGUUUAUACUUUUUGGGCAGAAGGAUGCGCCUGCC | – | – | 37.9 nM | 33.4 nM
CAGCGAUAGCUGAAUGGUACAUCCGAGGAUAUUCAUAAACAACAUGAGGAUCACCCAUGUAAUUGGGAGAAGGCGGAUGUACCU | – | – | 23.1 nM | 5.97 nM
AUUAUAAUUGAAGGAUAUCUAUAUCCAACAUGAGGAUCACCCAUGUUGAGGAUCACCCAUGUAAAGGAGAAGGUUAAUUAUAAU | – | – | – | 24.6 nM
GCAUAUCAGGGAGGAUAUGACAUGAGGAUCACCCAUGUAAUUAUGGCUCUGUCAGAAGGCCCAUCGUCACUAUAGCGACGAGAA | 587 nM | 16.9 nM | – | –
GUGCGUGGCUAGGAUAUUGUGGAGUUUAGUCAGCGAGAAGGAGCCACAUGAGGAUCACCCAUGUGGUGAAGCUC | 19.9 nM | 75 nM | – | –
GGAGCUCACAUCUACAUGAGGAUCACCCAUGUCAAAAGACAUGAGGAUAUGCAUCCUAAUUGGAUGCAGAAGGCAUGGAGCUCC | – | – | 946 nM | 57.4 nM
AAGAAGUGAGGAUAUCGUGCUCGUCACUUGCGUGAUGAGUACGAGAAGGCACAUGAGGAUCACCCAUGUAAAGA | 37.6 nM | 46.1 nM | – | –
GAGCAGUGUAAAUAAACUCAAAUACAUGAGGAUCACCCAUGUAAGGAUAUGCAGUGGAAUACACUGCAGAAGGUACAUCACUGC | 14.3 nM | 20.5 nM | – | –
UUUCGUCUCGAGAAGGUCUAUCGACAUGAGGAUCACCCAUGUUGCCAUGGAAGGAUAUCGAAGGCAGCACGGGAAAUAGUCCGG | – | – | 78.3 nM | 14 nM
UGGUAACAUGAGGAUCACCCAUGUCAAAUGAAUCGAGGAUAUGGGAAUUAACAACACAAACUAGAAGGCGAAUUUG | – | – | 303 nM | 247 nM
AUGGUACAUGAGGAUCACCCAUGUUAGGAUAUCGCGUGAUCUAAAACUAAGAGACACACGAGAAGGGACGACAU | 176 nM | 104 nM | – | –
AAAAAGGGAGGAUAUACAUGAGGAUCACCCAUGUAGCAGACGAAAAAGAGUCUGUAAUGUAGAAGGCCCAAAAA | 17.1 nM | 52.7 nM | – | –
ACGGCUGUCAGAGGAUAUGGUUACAUGAGGAUCACCCAUGUCAAGGGUCUAACUAAGUAUAACUACUAGAAGGCUGAUGGCCGA | 674 nM | 350 nM | – | –
UGUCGGAGCAGAGGAUAUUACAUGAGGAUCACCCAUGUAUGAACCAAUAGCUGGAAACAGCAAUGUAAGAAGGCUGGUCCGACA | 12.4 nM | 143 nM | – | –
GCGAUUGCGUAGAAGGUACUAUAUAAUACACUGUAAGGAUAUACAUACAUGAGGAUCACCCAUGUAAAUGGAAUUUGCAAUCGC | – | – | 6.93 nM | 6.41 nM
ACGACGAAAGUCGAACGAUGUAGCAGAAGGACAUGAGGAUCACCCAUGUCAGCUGUGACCAAAAUGUAGGAUAUGCUACAUCGA | 71.1 nM | 90.8 nM | – | –
GAUCAACAUGAGGAUCACCCAUGUGAGGAUAUGUAUCAUAGAUCUUCGGAUCUAUGAUACAGAAGGCAUGUAGG | 101 nM | 118 nM | – | –
GCAAGAAUAGGAUAUACACCAUGUCAGCUUCUAUACAACGCACAUGAGGAUCACCCAUGUAGAAGGGUUCUCUC | 553 nM | 504 nM | – | –
GUUUAGUGAGGAUAUGUGGCGUGGAUCGAGCGCGGUCGGCUACAGAAGGCACAUGAGGAUCACCCAUGUUUCUC | 106 nM | 280 nM | – | –
GUCAUCGUAUGAGGAUAUGGCACCGAAACGGUGCCAGAAGGCAUGUCAAUAGACAUGAGGAUCACCCAUGUGUUAUCGAUGGCA | – | – | 116 nM | 13.2 nM
AGACUGAAGCAAGGAUAUUGUAAGGUUAUCGUACAAGAAGGUGCUGUUUAUGUCUCUUAACAUGAGGAUCACCCAUGUUUUAAA | – | – | 19.7 nM | 21.8 nM
CGGUACAUCGGAGGAUAUCAUGUAAAUACAUGAGGAUCACCCAUGUCGAUGGAGACAUCGGAGAUUGAGAAGGCCGAUGUACCG | – | – | 186 nM | 9.27 nM
AGUUGGCGAGGAUAUACAUGAGGAUCACCCAUGUGAGAGAUACUAGUGAGGUCGAUUAGUAGAAGGCGCUGACA | 31.1 nM | 439 nM | – | –
CUCUUGUUAGGAUAUCAAACCGGCGGCGGAGCCGCCGGUAGUGAGAAGGGACAUGAGGAUCACCCAUGUAAGAA | 90.1 nM | 198 nM | – | –
GUUUAGUGAGGAUAUGUGGCAUAGAUCGAGCGCGGUCGGCUACAGAAGGCACAUGAGGAUCACCCAUGUUUCUC | 39.9 nM | 498 nM | – | –
CGCUGUCACGCAGGAUAUGCAAUGGAUUACAUUGCAGAAGGGCGAUCACAUGAGGAUCACCCAUGUGUAGACAGUGAAGAAGAG | – | – | 738 nM | 45.8 nM
AGAUGGCGAGGAUAUACAUGAGGAUCACCCAUGUGAAGAAUAAUAGUGAGGAAGAAAAGUAGAAGGCGCUGUCA | 45.5 nM | 209 nM | – | –
